≈ marks a conversion by molar mass, not a printed value. Calls of active or inactive are those of the source. The calls are words filed in the database; no cut-off is given here.
Experiments:
[1] = test system: Aspergillus niger; assay: Antimicrobial activity against Aspergillus niger ATCC 6275 up to 100 ug/ml after 48 hrs by two-fold broth dilution method; format: functional, organism-based
Method in brief: (§1)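 Fungi (yeasts C. tropicalis and S. cerevisiae, mould A. niger) grown in Sabouraud dextrose broth. Inoculum was 1·10³ fungi/mL. Compounds were dissolved in DMSO, which was also loaded as the negative control. Incubation was 30 °C for 48 h. The broth dilution method followed NCCLS reference methods for yeasts and filamentous fungi.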

[2] = test system: Bacillus spizizenii; assay: Antimicrobial activity against Bacillus subtilis ATCC 6633 after 24 hrs by two-fold broth dilution method; format: functional; details: ATCC 6633, 24 h
Method in brief: (§2)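 Bacteria were cultivated on Mueller Hinton medium and inoculated at 5·10⁵ bacteria/mL. Compounds were dissolved in DMSO, with DMSO loaded as the negative control. Samples were incubated at 37 °C for 24 h. The dilution susceptibility method followed the NCCLS standard for aerobically growing bacteria.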

[3] = test system: Haemophilus influenzae; assay: Antimicrobial activity against Haemophilus influenzae ATCC 19418 after 24 hrs by two-fold broth dilution method; format: functional; details: ATCC 19418, 24 h; method in brief: as §2
[4] = test system: Saccharomyces cerevisiae; assay: Antimicrobial activity against Saccharomyces cerevisiae ATCC 9763 up to 100 ug/ml after 48 hrs by two-fold broth dilution method; format: functional, organism-based; method in brief: as §1
[5] = test system: Staphylococcus aureus; assay: Antimicrobial activity against Staphylococcus aureus ATCC 6538 after 24 hrs by two-fold broth dilution method; format: functional; details: ATCC 6538, 24 h; method in brief: as §2
[6] = test system: Candida tropicalis; assay: Antimicrobial activity against Candida tropicalis ATCC 1369 up to 100 ug/ml after 48 hrs by two-fold broth dilution method; format: functional, organism-based; method in brief: as §1
[7] = test system: Escherichia coli; assay: Antimicrobial activity against Escherichia coli ATCC 8739 after 24 hrs by two-fold broth dilution method; format: functional; details: ATCC 8739, 24 h; method in brief: as §2
[8] = test system: Aspergillus niger; assay: Antimicrobial activity against Aspergillus niger ATCC 6275 after 48 hrs by two-fold broth dilution method; format: functional; details: ATCC 6275, 48 h; method in brief: as §1
[9] = test system: Saccharomyces cerevisiae; assay: microbe, parasite or virus in culture; details: ATCC 9763, 48 h
[10] = test system: Candida tropicalis; assay: Antimicrobial activity against Candida tropicalis ATCC 1369 after 48 hrs by two-fold broth dilution method; format: functional; details: ATCC 1369, 48 h; method in brief: as §1

Row | Compound | Activity [1] | MIC [2] [ng/mL] | MIC [3] [ng/mL] | Activity [4] | MIC [5] [ng/mL] | Activity [6] | MIC [7] [ng/mL] | MIC [8] [ng/mL] | MIC [9] [ng/mL] | MIC [10] [ng/mL]
1 | COc1c(C)cc(-c2c(F)cc3c(=O)c(C(=O)O)cn(C4CC4)c3c2[N+](=O)[O-])cc1C | inactive | 0.07 (≈ 0.000164 µM) | 15 (≈ 0.0352 µM) | inactive | 3 (≈ 0.00704 µM) | inactive | 25000 (≈ 58.6 µM) |  |  | 
2 | O=C(O)c1cn(C2CC2)c2c([N+](=O)[O-])c(-c3ccc(F)cc3)c(F)cc2c1=O | inactive | 15 (≈ 0.0388 µM) | 70 (≈ 0.181 µM) | inactive | 150 (≈ 0.388 µM) | inactive | 3000 (≈ 7.77 µM) |  |  | 
3 | Cc1ccc(-c2c(F)cc3c(=O)c(C(=O)O)cn(C4CC4)c3c2[N+](=O)[O-])cc1 | inactive | 15 (≈ 0.0392 µM) | 30 (≈ 0.0785 µM) | inactive | 150 (≈ 0.392 µM) | inactive | 3000 (≈ 7.85 µM) |  |  | 
4 | O=C(O)c1cn(C2CC2)c2c([N+](=O)[O-])c(-c3ccccc3)c(F)cc2c1=O | inactive | 15 (≈ 0.0407 µM) | 150 (≈ 0.407 µM) | inactive | 150 (≈ 0.407 µM) | inactive | 3000 (≈ 8.15 µM) |  |  | 
5 | Clc1ccc(COC(Cn2ccnc2)c2ccc(Cl)cc2Cl)c(Cl)c1 (stereo unspecified) [MICONAZOLE] | inactive |  |  | inactive |  | inactive |  | 3000 (≈ 7.21 µM) | 12000 (≈ 28.8 µM) | 6000 (≈ 14.4 µM)
6 | COc1ccc(-c2c(F)cc3c(=O)c(C(=O)O)cn(C4CC4)c3c2[N+](=O)[O-])cc1 | inactive | 30 (≈ 0.0753 µM) | 150 (≈ 0.377 µM) | inactive | 150 (≈ 0.377 µM) | inactive | 25000 (≈ 62.8 µM) |  |  | 

— ChEMBL document CHEMBL3351260, “A new efficient route to 7-aryl-6-fluoro-8-nitroquinolones as potent antibacterial agents” (2014)
